Structures are written as SMILES. The source made the active and inactive calls. The rule behind the calls is not given here.

Series [1] has as its system PA-1. The experiment in a line: Cytotoxicity against human PA1 cells at 10 uM after 72 hrs by MTT assay. Format: functional, cell-based. The method in brief: (§1)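 Three-day MTT screen with 5000–10,000 cells/well and 72 h compound exposure at the top screening concentration. After 3 h of MTT uptake, lysis with 10% SDS–0.01 N HCl, then A540 read after 1 h. % cytotoxicity = (1 − X/R1)×100, where X is treated minus blank absorbance and R1 is untreated control absorbance.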
For orientation: Tetrazolium assays rely on reduction of a dye to a coloured formazan, in cell work by metabolically active cells.

The test system of series [2] is DU-145. Briefly: Cytotoxicity against human DU145 cells at 10 uM after 72 hrs by MTT assay. Type of series: functional, cell-based. The method in brief:
as §1

In series [3] the test system is KB. Briefly: Cytotoxicity against human KB cells at 10 uM after 72 hrs by MTT assay. Type of series: functional, cell-based. The gist of the method: as §1
The subject of series [4] is SW-620. The experiment in a line: Cytotoxicity against human SW620 cells at 10 uM after 72 hrs by MTT assay. Format: functional, cell-based. The method in brief:
as §1

The test system of series [5] is HBL-100. The experiment in a line: Cytotoxicity against human HBL100 cells at 10 uM after 72 hrs by MTT assay. Format: functional, cell-based. The gist of the method: as §1
In series [6] the test system is A549. The experiment in a line: Cytotoxicity against human A549 cells at 10 uM after 72 hrs by MTT assay. Format: functional, cell-based. The gist of the method:
as §1

In series [7] the test system is MIA PaCa-2. The experiment in a line: Cytotoxicity against human MIAPaCa2 cells at 10 uM after 72 hrs by MTT assay. Type of series: functional, cell-based. The method in brief:
as §1

In series [8] the test system is K562. Briefly: Cytotoxicity against human K562 cells at 10 uM after 72 hrs by MTT assay. Type of series: functional, cell-based. The gist of the method: as §1
The subject of series [9] is ECV-304. Briefly: Cytotoxicity against human ECV304 cells at 10 uM after 72 hrs by MTT assay. Type of series: functional, cell-based. The method in brief:
as §1

The nature of series [10]: Cytotoxicity against mouse NIH/3T3 cells at 10 uM after 72 hrs by MTT assay. Format: cell-based. As to conditions: nih3t3, 72 h. The method in brief: as §1
Series [11] can be described thus: Antiinflammatory activity in C57BL/6 mouse DC assessed as inhibition of LPS-induced IL1-beta production at 1 ug/ml after 24 hrs by ELISA. Format: functional. The gist of the method: (§2)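 Dendritic cells grown from femoral bone marrow of 8–12-week-old C57BL/6 mice in RPMI-1640 with 10% FBS and 20 ng/ml rmGM-CSF at 37 °C, 5% CO2. Day-6 immature DCs were stimulated with 10 ng/ml LPS plus compound for 24 h. Supernatant cytokine/chemokine measured by ELISA (pg/ml); % change = (B−A)/A×100, versus LPS-stimulated DCs alone.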

The nature of series [12]: Antiinflammatory activity in C57BL/6 mouse DC assessed as inhibition of LPS-induced IL1-beta production at 0.1 ug/ml after 24 hrs by ELISA. Format: functional. The gist of the method:
as §2
For orientation: ELISA stands for enzyme-linked immunosorbent assay.

Series [13] is described as follows: Antiinflammatory activity in C57BL/6 mouse DC assessed as inhibition of LPS-induced TNFalpha production at 1 ug/ml after 24 hrs by ELISA. Format: functional. The gist of the method: as §2
Series [14] in a line: Antiinflammatory activity in C57BL/6 mouse DC assessed as inhibition of LPS-induced TNFalpha production at 0.1 ug/ml after 24 hrs by ELISA. Format: functional. The gist of the method: as §2
Series [15] is described as follows: Antiinflammatory activity in C57BL/6 mouse DC assessed as inhibition of LPS-induced IP-10 production at 1 ug/ml after 24 hrs by ELISA. Format: functional. The gist of the method:
as §2

A short description of series [16]: Antiinflammatory activity in C57BL/6 mouse DC assessed as inhibition of LPS-induced IP-10 production at 0.1 ug/ml after 24 hrs by ELISA. Format: functional. The gist of the method:
as §2

Series [17] has as its system PA-1. Briefly: Cytotoxicity against human PA1 cells after 72 hrs by MTT assay. Format: functional, cell-based. As to conditions: PA-1, 72 h.
The test system of series [18] is DU-145. Briefly: Cytotoxicity against human DU145 cells after 72 hrs by MTT assay. Format: functional, cell-based. As to conditions: DU-145, 72 h.
For series [19], the system named is KB. The experiment in a line: Cytotoxicity against human KB cells after 72 hrs by MTT assay. Type of series: functional, cell-based.
Series [20] deals with SW-620. Briefly: Cytotoxicity against human SW620 cells after 72 hrs by MTT assay. Type of series: functional, cell-based. As to conditions: SW-620, 72 h.
Series [21] has as its system HBL-100. Briefly: Cytotoxicity against human HBL100 cells after 72 hrs by MTT assay. Format: functional, cell-based. As to conditions: HBL-100, 72 h.
Series [22] concerns A549. Briefly: Cytotoxicity against human A549 cells after 72 hrs by MTT assay. Format: functional, cell-based. As to conditions: A549, 72 h.
The subject of series [23] is MIA PaCa-2. Briefly: Cytotoxicity against human MIAPaCa2 cells after 72 hrs by MTT assay. Type of series: functional, cell-based. As to conditions: MIA PaCa-2, 72 h.
The test system of series [24] is K562. Briefly: Cytotoxicity against human K562 cells after 72 hrs by MTT assay. Format: functional, cell-based. As to conditions: K562, 72 h.
For series [25], the system named is ECV-304. Briefly: Cytotoxicity against human ECV304 cells after 72 hrs by MTT assay. As to conditions: Homo sapiens, ECV-304, 72 h; read-out: IC50. Type of series: functional, cell-based.
Series [26] is described as follows: Cytotoxicity against mouse NIH/3T3 cells after 72 hrs by MTT assay. Type of series: cell-based, NIH3T3.
Series [27] is described as follows: Antiinflammatory activity in C57BL/6 mouse DC assessed as inhibition of LPS-induced IL-6 production at 1 ug/ml after 24 hrs by ELISA. Type of series: functional. The method in brief:
as §2

Series [28] can be described thus: Antiinflammatory activity in C57BL/6 mouse DC assessed as inhibition of LPS-induced IL-6 production at 0.1 ug/ml after 24 hrs by ELISA. Type of series: functional. The method in brief: as §2

Take `C#CCn1cc(C(=O)NC(CC(=O)NC2CCCC2)c2ccccc2)c(=O)c2cccnc21` (centres undefined): the result in the series on PA-1 [1], in the series on DU-145 [2], with KB [3], with SW-620 [4], in the series on HBL-100 [5] and in the series with A549 [6] was inactive. In addition, the outcome in the series on MIA PaCa-2 [7], in the series on K562 [8] and in the series with ECV-304 [9] was inactive. Further, the Activity result in series [10] is given as “Not Active”. The “inhibition (INH)” value in series [11] is 52.1%; in series [12] it was 62.4%; in series [13], 34.7%; in series [14], 19.3%; in series [15], 25%; in [16], 38.8%.

For orientation: IC50 means the point on the concentration scale where inhibition reaches its midpoint. `C#CCn1cc(C(=O)NC(CC(=O)Nc2ccccc2)c2ccccc2)c(=O)c2cccnc21` (centres undefined): the IC50 in the series with PA-1 [17] is over 10 µM; in the series with DU-145 [18], 7.2 µM; with KB [19], over 10 µM; in the series with SW-620 [20], over 10 µM; with HBL-100 [21], over 10 µM; in the series on A549 [22], over 10 µM. Besides, the IC50 in the series on MIA PaCa-2 [23] was over 10 µM; in the series with K562 [24] it was over 10 µM; in the series on ECV-304 [25], over 10 µM; in series [26] (nih3t3) it was “Not Active”. Moreover, the “inhibition (INH)” value in series [11] stood at 78.5%; in series [12], 75.1%; in [13] it was 29.7%; in series [14], 19.1%; in series [15] it was 33.1%; in series [16] it was 31.7%.

Regarding `C#CCn1cc(C(=O)NC(CC(=O)Nc2ccccn2)c2ccccc2)c(=O)c2cccnc21` (centres undefined), the outcome in the series with PA-1 [1], in the series with DU-145 [2], in the series on KB [3], with SW-620 [4], in the series with HBL-100 [5] and with A549 [6] was inactive. In addition, the result in the series with MIA PaCa-2 [7], with K562 [8] and with ECV-304 [9] was inactive. For the same compound, the Activity result in [10] is given as “Not Active”. Also, the “inhibition (INH)” value in series [11] was 50.1%; in series [12], 34.1%; in [27] it was 74.9%; in series [28], 74.4%.

For `C#CCn1cc(C(=O)NC(CC(=O)Nc2ccccc2)c2ccccc2)c(=O)c2cc(F)c(Cl)nc21` (centres undefined), the IC50 with PA-1 [17] was 2.1 µM; with DU-145 [18] it was 5.9 µM; in the series with KB [19], over 10 µM; in the series with SW-620 [20] it was 5.7 µM; in the series on HBL-100 [21] it was 9.3 µM; in the series on A549 [22], over 10 µM. The IC50 was 6.9 µM with MIA PaCa-2 [23]; 6.6 µM in the series with K562 [24]; over 10 µM in the series with ECV-304 [25]; 9.7 µM in series [26] (Mus musculus, NIH3T3, 72 h, read-out: IC50). The “inhibition (INH)” value in series [11] came to 106.8%; in series [12], 84.8%; in series [27] it was 96%; in series [28], 60%; in series [13], 99%; in series [14], 80%. For the same compound, the “inhibition (INH)” value in [15] worked out at 102.4%; in series [16], 17.3%.
